Source: ChEMBL document CHEMBL4270599, “Synthesis of a 3'-C-ethynyl-β-d-ribofuranose purine nucleoside library: Discovery of C7-deazapurine analogs as potent antiproliferative nucleosides” (Eur J Med Chem, 2018)

Columns and labels:
L1210 = assay: Antiproliferative activity against mouse L1210 cells after 48 hrs by Coulter counter method; format: functional, cell-based; conditions: L1210, 48 h
Procedure, shortened: (§1)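 Cell count assay in 96-well microtiter plates; (5–7.5) × 10⁴ tumor cells per well plus test compound. Cells proliferated at 37 °C in humidified CO₂-controlled atmosphere, 48 h for murine leukemia L1210, 72 h for human lymphocytic CEM and cervix carcinoma HeLa. Counted by Coulter counter; IC₅₀ is the concentration that inhibits proliferation by 50%.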

HeLa = assay: Antiproliferative activity against human HeLa cells after 72 hrs by Coulter counter method; format: functional, cell-based; procedure, shortened: as §1
HCT-15 [1] = assay: Cytotoxicity against human HCT15 cells after 48 hrs by SRB assay; format: functional; conditions: HCT-15, 48 h; for GI50: read-out: GI50
KM12 = assay: Cytotoxicity against human KM12 cells after 48 hrs by SRB assay; format: functional; conditions: KM12, 48 h; for GI50: read-out: GI50
OVCAR-3 = assay: Cytotoxicity against human OVCAR3 cells after 48 hrs by SRB assay; format: functional; conditions: OVCAR-3, 48 h; for GI50: read-out: GI50; for TGI: read-out: TGI
SN12C [2] = assay: Cytotoxicity against human SN12C cells after 48 hrs by SRB assay; format: functional; conditions: for GI50: read-out: GI50; for CC50: read-out: LC50 (the source's name)
TK-10 [3] = assay: Cytotoxicity against human TK10 cells after 48 hrs by SRB assay; format: functional; conditions: TK-10, 48 h; for GI50: read-out: GI50; for TGI: read-out: TGI
MOLT-4 = assay: Growth inhibition of human MOLT4 cells assessed as cell growth at 10^-8 M incubated for 48 hrs by sulforhodamine B assay relative to control; format: functional; conditions: MOLT-4, 48 h, read-out: Activity
SR = assay: Growth inhibition of human SR cells assessed as cell growth at 10^-8 M incubated for 48 hrs by sulforhodamine B assay relative to control; format: functional; conditions: read-out: Activity
NCI-H226 = assay: Growth inhibition of human NCI-H226 cells assessed as cell growth at 10^-8 M incubated for 48 hrs by sulforhodamine B assay relative to control; format: functional; conditions: NCI-H226, 48 h, read-out: Activity
SK-MEL-2 [4] = assay: Growth inhibition of human SK-MEL-2 cells assessed as cell growth at 10^-8 M incubated for 48 hrs by sulforhodamine B assay relative to control; format: functional; conditions: SK-MEL-2, 48 h, read-out: Activity
SK-MEL-5 = assay: Growth inhibition of human SK-MEL-5 cells assessed as cell growth at 10^-8 M incubated for 48 hrs by sulforhodamine B assay relative to control; format: functional; conditions: SK-MEL-5, 48 h, read-out: Activity
OVCAR-8 = assay: Growth inhibition of human OVCAR8 cells assessed as cell growth at 10^-8 M incubated for 48 hrs by sulforhodamine B assay relative to control; format: functional; conditions: OVCAR-8, 48 h, read-out: Activity
SK-OV-3 = assay: Growth inhibition of human SKOV3 cells assessed as cell growth at 10^-8 M incubated for 48 hrs by sulforhodamine B assay relative to control; format: functional; conditions: SK-OV-3, 48 h, read-out: Activity
786-0 = assay: Growth inhibition of human 786-0 cells assessed as cell growth at 10^-8 M incubated for 48 hrs by sulforhodamine B assay relative to control; format: functional; conditions: 786-0, 48 h, read-out: Activity
SN12C [5] = assay: Growth inhibition of human SN12C cells assessed as cell growth at 10^-8 M incubated for 48 hrs by sulforhodamine B assay relative to control; format: functional; conditions: read-out: Activity
K562 = assay: Growth inhibition of human K562 cells assessed as cell growth at 10^-7 M incubated for 48 hrs by sulforhodamine B assay relative to control; format: functional; conditions: K562, 48 h, read-out: Activity
NCI-H322M = assay: Growth inhibition of human NCI-H322M cells assessed as cell growth at 10^-7 M incubated for 48 hrs by sulforhodamine B assay relative to control; format: functional; conditions: read-out: Activity
HCT-116 = assay: Growth inhibition of human HCT116 cells assessed as cell growth at 10^-7 M incubated for 48 hrs by sulforhodamine B assay relative to control; format: functional; conditions: HCT-116, 48 h, read-out: Activity
HCT-15 [6] = assay: Growth inhibition of human HCT15 cells assessed as cell growth at 10^-7 M incubated for 48 hrs by sulforhodamine B assay relative to control; format: functional; conditions: HCT-15, 48 h, read-out: Activity
SNB-19 [7] = assay: Growth inhibition of human SNB19 cells assessed as cell growth at 10^-7 M incubated for 48 hrs by sulforhodamine B assay relative to control; format: functional; conditions: SNB-19, 48 h, read-out: Activity
SK-MEL-2 [8] = assay: Growth inhibition of human SK-MEL-2 cells assessed as cell growth at 10^-7 M incubated for 48 hrs by sulforhodamine B assay relative to control; format: functional; conditions: SK-MEL-2, 48 h, read-out: Activity
SN12C [9] = assay: Growth inhibition of human SN12C cells assessed as cell growth at 10^-7 M incubated for 48 hrs by sulforhodamine B assay relative to control; format: functional; conditions: read-out: Activity
TK-10 [10] = assay: Growth inhibition of human TK10 cells assessed as cell growth at 10^-7 M incubated for 48 hrs by sulforhodamine B assay relative to control; format: functional; conditions: TK-10, 48 h, read-out: Activity
MDA-MB-231 = assay: Growth inhibition of human MDA-MB-231 cells assessed as cell growth at 10^-7 M incubated for 48 hrs by sulforhodamine B assay relative to control; format: functional; conditions: MDA-MB-231, 48 h, read-out: Activity
BT-549 = assay: Growth inhibition of human BT549 cells assessed as cell growth at 10^-7 M incubated for 48 hrs by sulforhodamine B assay relative to control; format: functional; conditions: BT-549, 48 h, read-out: Activity
UACC-257 = assay: Growth inhibition of human UACC257 cells assessed as cell growth at 10^-5 M incubated for 48 hrs by sulforhodamine B assay relative to control; format: functional; conditions: UACC-257, 48 h, read-out: Activity
SNB-19 [11] = assay: Growth inhibition of human SNB19 cells assessed as cell growth at 10^-6 M incubated for 48 hrs by sulforhodamine B assay relative to control; format: functional; conditions: SNB-19, 48 h, read-out: Activity
SNB-19 [12] = assay: Growth inhibition of human SNB19 cells assessed as cell growth at 10^-5 M incubated for 48 hrs by sulforhodamine B assay relative to control; format: functional; conditions: SNB-19, 48 h, read-out: Activity
SW-620 = assay: Growth inhibition of human SW620 cells assessed as cell growth at 10^-4 M incubated for 48 hrs by sulforhodamine B assay relative to control; format: functional; conditions: SW-620, 48 h, read-out: Activity
DU-145 = assay: Growth inhibition of human DU145 cells assessed as cell growth at 10^-4 M incubated for 48 hrs by sulforhodamine B assay relative to control; format: functional; conditions: DU-145, 48 h, read-out: Activity
[13] = read-out: pLC50 (the source's name) (converted)
[14] = read-out: LC50 (the source's name)

C#C[C@@]1(O)[C@@H](CO)O[C@@H](n2cc(Cl)c3c(N)ncnc32)[C@@H]1O
IC50 (L1210): 14 nM | IC50 (HeLa): 51 nM | GI50 (HCT-15 [1]): 134 to 152 nM | TGI (HCT-15 [1]; read-out: TGI): > 100000 nM | CC50 (HCT-15 [1]; [13]): > 100000 nM | TGI (HCT-15 [1]; read-out: pTGI (converted)): > 100000 nM | GI50 (KM12): 126 to 161 nM | CC50 (KM12; [14]): > 100000 nM | TGI (KM12; read-out: TGI): > 100000 nM | TGI (KM12; read-out: pTGI (converted)): > 100000 nM | GI50 (OVCAR-3): 228 to 237 nM | TGI (OVCAR-3): 1600 to 2010 nM | CC50 (OVCAR-3; [13]): > 100000 nM | GI50 (SN12C [2]): 113 to 230 nM | CC50 (SN12C [2]): > 100000 nM | GI50 (TK-10 [3]): 302 to 334 nM | TGI (TK-10 [3]): 891 to 1720 nM | CC50 (TK-10 [3]; [13]): > 100000 nM | growth at 0.01 µM (MOLT-4): 81 to 83% | growth at 0.01 µM (SR): 107 to 108% | growth at 0.01 µM (NCI-H226): 99 to 108% | growth at 0.01 µM (SK-MEL-2 [4]): 86 to 95% | growth at 0.01 µM (SK-MEL-5): 90 to 97% | growth at 0.01 µM (OVCAR-8): 50 to 62% | growth at 0.01 µM (SK-OV-3): 84 to 94% | growth at 0.01 µM (786-0): 80 to 82% | growth at 0.01 µM (SN12C [5]): 85 to 90% | growth at 0.1 µM (K562): 45 to 55% | growth at 0.1 µM (NCI-H322M): 67 to 80% | growth at 0.1 µM (HCT-116): 4 to 5% | growth at 0.1 µM (HCT-15 [6]): 57 to 61% | growth at 0.1 µM (SNB-19 [7]): 12 to 70% | growth at 0.1 µM (SK-MEL-2 [8]): 47 to 66% | growth at 0.1 µM (SN12C [9]): 53 to 72% | growth at 0.1 µM (TK-10 [10]): 100 to 101% | growth at 0.1 µM (MDA-MB-231): 60 to 71% | growth at 0.1 µM (BT-549): 86 to 90% | growth at 10 µM (UACC-257): 34 to 42%

C#C[C@@]1(O)[C@@H](CO)O[C@@H](n2cc(Br)c3c(N)ncnc32)[C@@H]1O
IC50 (L1210): 28 nM | IC50 (HeLa): 93 nM | GI50 (HCT-15 [1]): 172 to 707 nM | CC50 (HCT-15 [1]; [14]): > 100000 nM | TGI (HCT-15 [1]; read-out: TGI): > 100000 nM | TGI (HCT-15 [1]; read-out: pTGI (converted)): > 100000 nM | GI50 (KM12): 94.6 to 121 nM | TGI (KM12; read-out: TGI): > 100000 nM | CC50 (KM12; [13]): > 100000 nM | TGI (KM12; read-out: pTGI (converted)): > 100000 nM | GI50 (OVCAR-3): 184 to 252 nM | CC50 (OVCAR-3; [14]): > 100000 nM | TGI (OVCAR-3): 3010 to 4710 nM | GI50 (SN12C [2]): 37.7 to 218 nM | CC50 (SN12C [2]): > 100000 nM | TGI (SN12C [2]; read-out: TGI): > 100000 nM | TGI (SN12C [2]; read-out: pTGI (converted)): > 100000 nM | GI50 (TK-10 [3]): 411 to 481 nM | CC50 (TK-10 [3]; [14]): > 100000 nM | TGI (TK-10 [3]): 85800 to 100000 nM | growth at 0.01 µM (MOLT-4): 86 to 95% | growth at 0.01 µM (SR): 101 to 104% | growth at 0.01 µM (NCI-H226): 96 to 98% | growth at 0.01 µM (SK-MEL-2 [4]): 96 to 106% | growth at 0.01 µM (SK-MEL-5): 93 to 96% | growth at 0.01 µM (OVCAR-8): 53 to 76% | growth at 0.01 µM (SK-OV-3): 91 to 93% | growth at 0.01 µM (786-0): 86 to 91% | growth at 0.01 µM (SN12C [5]): 76 to 96% | growth at 0.1 µM (K562): 27 to 48% | growth at 0.1 µM (NCI-H322M): 73 to 76% | growth at 0.1 µM (HCT-116): 2 to 12% | growth at 0.1 µM (HCT-15 [6]): 45 to 63% | growth at 0.1 µM (SNB-19 [7]): 6 to 71% | growth at 0.1 µM (SK-MEL-2 [8]): 48 to 75% | growth at 0.1 µM (SN12C [9]): 31 to 69% | growth at 0.1 µM (TK-10 [10]): 99 to 103% | growth at 0.1 µM (MDA-MB-231): 36 to 71% | growth at 0.1 µM (BT-549): 65 to 84% | growth at 1 µM (SNB-19 [11]): 6% | growth at 10 µM (SNB-19 [12]): 1% | growth at 10 µM (UACC-257): 37 to 43% | growth at 100 µM (SW-620): 4 to 6% | growth at 100 µM (DU-145): 8 to 10%
